Screens: PubChem, Broad Institute
HIV Env fusion: inhibitors of HIV-1 Env-driven cell-cell fusion, primary screen, HeLa-JRFL effector, CEM21 target cells, luciferase | 360,000 tested, 1.1% active | inhibition, % at 12.3 µM | AID 651610, 2012;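 active = mean replicate inhibition score of at least 50 and every replicate individually at or above 50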;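 note: 0% = plate neutral controls and 100% = maraviroc near 300 nM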
CDK5 p35 inh: inhibitors of human CDK5/p35 kinase, primary screen, biochemical, single concentration | AID 488839, 2010 | Cyclin-dependent kinase 5 (Homo sapiens) + Cyclin-dependent kinase 5 activator 1 (Homo … | 330,000 tested, 0.01% active | inhibition, % at 10 µM | Recombinant CDK5/p35, ADP-Glo luminescence, 60 min;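 active = highest replicate inhibition of at least 50% and at least 75% of replicates reaching 50%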;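 note: plate controls were DMSO neutral control for no effect and GW8510 at 10 µM for full effect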
Target sequence (Q00535 whole entry, looked up): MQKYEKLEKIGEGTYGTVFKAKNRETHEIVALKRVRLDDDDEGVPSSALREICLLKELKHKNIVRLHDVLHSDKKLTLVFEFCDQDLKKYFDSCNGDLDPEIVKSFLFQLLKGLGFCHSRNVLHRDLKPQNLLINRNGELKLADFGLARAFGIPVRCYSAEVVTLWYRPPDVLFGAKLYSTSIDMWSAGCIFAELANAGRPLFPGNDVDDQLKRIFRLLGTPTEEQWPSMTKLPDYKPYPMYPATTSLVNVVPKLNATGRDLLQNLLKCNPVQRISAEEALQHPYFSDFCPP
Target sequence (Q15078 whole entry, looked up): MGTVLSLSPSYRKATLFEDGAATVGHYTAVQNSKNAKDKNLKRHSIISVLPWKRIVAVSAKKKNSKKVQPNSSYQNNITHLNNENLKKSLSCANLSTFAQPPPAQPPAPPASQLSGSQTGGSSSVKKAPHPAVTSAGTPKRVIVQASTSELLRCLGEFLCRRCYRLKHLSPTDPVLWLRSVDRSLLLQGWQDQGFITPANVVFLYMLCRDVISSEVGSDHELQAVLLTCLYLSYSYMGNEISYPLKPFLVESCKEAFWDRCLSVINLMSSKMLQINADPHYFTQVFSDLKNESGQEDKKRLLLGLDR
GSK3B inh: human GSK3beta kinase inhibitors, primary screen, biochemical, cell-free homogeneous, HTS; activity score (negative = inhibition), % at 10 µM; Glycogen synthase kinase-3 beta (Homo sapiens), P49841; GST-GSK3beta kinase, ADP-Glo luminescence, 60 min; stronger effect = lower value; 300,000 tested, 0.038% active;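 active = more than half of replicate wells score below -50%, meaning over 50% inhibition versus plate controls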;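 note: 0% = median DMSO wells and -100% = median GW8510 positive control wells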
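Test system: GST-fused GSK3beta enzyme, cell-free | Quantity: 1.6 ng GST-GSK3beta enzyme per well | Reagent: 25 µM ATP with peptide substrate | Schedule: 60 min enzyme reaction, room temperature | Signal: Luminescent ADP-Glo measurement of ADP formed | Read-out basis: Score relative to plate controls | Control set: DMSO and 20 µM GW8510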
STK33 inh: inhibitors of purified STK33 kinase, primary screen, biochemical, ADP-Glo luminescence, homogeneous, cell-free; MBP phosphorylation; inhibition, % at 10 µM; 320,000 tested, 0.073% active; AID 2661, 2010;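 active = inhibition at or above 25%, using the most active replicate where run in duplicate; inactive = inhibition below 25%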
GSIS activator: GLuc luminescence reporter in INS-1E cells, primary screen for activators of glucose-dependent secretion of insulin | INS-1E GLuc reporter insulin secretion, 2-3 h | 370,000 tested, 0.61% active | AID 743287, 2014 | activation, % at 16.6 µM;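 active = lowest replicate activation of at least 40%, so every replicate reaches that level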;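 note: 0% = median of neutral control wells and 100% = median of IBMX positive control wells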
GSK3 alpha inh: blockers of GSK3A enzyme activity – biochemical, luminescence, cell-free homogeneous, HTS, primary screen; 320,000 tested, 0.1% active; Glycogen synthase kinase-3 alpha (Homo sapiens), P49840; inhibition, % at 10 µM; GSK-3 alpha kinase, ADP-Glo luminescence, 60 min;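 active = more than half of replicates show inhibition above 20%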;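 note: GST-tagged GSK-3 alpha with peptide substrate and 25 µM ATP; 0% = DMSO neutral wells and 100% = GW8510 positive control wells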
* = called active by the depositor; [ ] = dose if it differs, or a comment. Hits are enriched below; roughly 1.4% of the tested compounds scored in any of these assays.

Screening CC1CCCC(C)N1CCCNC(=O)c1nn(C)c2c1CSc1ccccc1-2 (configuration not stated) returned HIV Env fusion 80.3*, CDK5 p35 inh 0.2, GSK3B inh -2.5, STK33 inh 1.5, GSIS activator 2.3 and GSK3 alpha inh 1.2.
For O=C(Nc1cccc2[nH]ncc12)c1ccc(F)cc1 the results were HIV Env fusion 73.8*, CDK5 p35 inh 1.5, GSK3B inh -2.2, STK33 inh -0.8 and GSK3 alpha inh 3.1.
For CO[C@@H]1CN(C)C(=O)c2cc(NC(=O)Nc3cc(F)ccc3F)ccc2OC[C@@H](C)N(C(=O)c2cnccn2)C[C@@H]1C the results were GSIS activator -9.8.
Screening CCCC#Cc1ccc2c(c1)O[C@@H](CN(C)C(=O)C1CCCCC1)[C@@H](C)CN([C@H](C)CO)S2(=O)=O returned HIV Env fusion 22.3[16.7 µM] and GSIS activator -17.8.
Screening Cc1cc(C(=O)COc2ccc(C#N)cc2)c(C)n1C1CC1 returned HIV Env fusion 64.1*, CDK5 p35 inh 0.3, GSK3B inh 1.5, STK33 inh -1.2, GSIS activator 3.0 and GSK3 alpha inh -1.5.
For C[C@@H]1CN([C@@H](C)CO)C(=O)c2cccc(NC(=O)C3CCOCC3)c2O[C@H]1CN(C)C(=O)Nc1ccc2c(c1)OCO2 the results were HIV Env fusion -8.7[16.7 µM] and GSIS activator 16.6.
For Cc1noc(C)c1S(=O)(=O)N(C)C[C@H]1Oc2ccc(NC(=O)Nc3ccccc3)cc2CC(=O)N([C@H](C)CO)C[C@H]1C the results were HIV Env fusion 69.4*[16.7 µM] and GSIS activator -15.1.
Screening CN(C)CC(=O)N[C@H]1C[C@@H]2O[C@H](CO)CC[C@@H]2O[C@@H]1CCc1ccc(C2=CCCCC2)cc1 returned HIV Env fusion 4.2[16.7 µM].
Screening Cc1noc(C)c1S(=O)(=O)N(C)C[C@@H]1OCCCC[C@H](C)Oc2ccc(N(C)C)cc2C(=O)N([C@H](C)CO)C[C@@H]1C returned HIV Env fusion -31.9[16.7 µM].
O=C(N/N=C/C=C/c1ccc2c(c1)OCO2)c1ccc([N+](=O)[O-])cc1 was read as HIV Env fusion -26.8, CDK5 p35 inh -2.5, GSK3B inh -0.6, STK33 inh -1.2, GSIS activator 73.7* and GSK3 alpha inh -1.8.
Screening CC(C)CC#Cc1ccc2c(c1)O[C@@H](CN(C)C(=O)C1CCCCC1)[C@H](C)CN([C@@H](C)CO)S2(=O)=O returned HIV Env fusion 57.1*[16.7 µM] and GSIS activator 34.7.
`CN(Cc1ccc(F)cc1)C(=O)c1cccc(S(=O)(=O)N2CCN(Cc3ccccc3)CC2)c1` gave HIV Env fusion 3.5, CDK5 p35 inh 2.1, GSK3B inh 2.2, STK33 inh -0.2, GSIS activator -36.9 and GSK3 alpha inh -0.5.
For CO[C@H]1CN(C)C(=O)c2cc(NC(=O)C3CC3)ccc2OC[C@@H](C)N(C(=O)c2cnccn2)C[C@H]1C the results were GSIS activator 15.8.
COC(=O)c1c(NC(=O)CN2CCC3(O)CCCCC3C2c2ccc(OC)cc2OC)sc(C)c1C (configuration not stated) was read as HIV Env fusion 66.1*, CDK5 p35 inh -0.6, GSK3B inh -2.4, STK33 inh -1.0 and GSK3 alpha inh -2.4.
Screening COc1ccc(CCNc2cc(N3CCN(C(=O)c4ccc(C)cc4)CC3)ccc2[N+](=O)[O-])cc1OC returned GSK3B inh -0.8, STK33 inh -0.7 and GSK3 alpha inh 0.1.
For CCc1nc(N)nc(N)c1-c1ccc(Cl)c([N+](=O)[O-])c1 the results were HIV Env fusion 5.9, CDK5 p35 inh 1.2 and GSIS activator 21.0.
Screening Cc1c(C(=O)Nc2nccs2)sc2nc(-c3cccs3)cc(C(F)(F)F)c12 returned HIV Env fusion 56.7*, CDK5 p35 inh -0.2, GSK3B inh 3.5, STK33 inh -0.2 and GSK3 alpha inh 0.2.
For CCOc1nc(-c2ccccc2)c2cc(C)ccc2n1 the results were HIV Env fusion 25.8, CDK5 p35 inh -0.8, GSK3B inh -22.7, STK33 inh -1.6, GSIS activator 6.2 and GSK3 alpha inh -2.8.
Screening CCOC(=O)C1CCCN(S(=O)(=O)c2ccc(-c3cc(C)no3)s2)C1 (configuration not stated) returned HIV Env fusion 3.6, CDK5 p35 inh 1.6, GSK3B inh 2.0, STK33 inh -1.8, GSIS activator -19.9 and GSK3 alpha inh -1.2.
CO[C@H]1CC[C@@H]2CCN(C)C(=O)[C@H](C)N(C)C(=O)c3cc(C#N)ccc3OC[C@@H]1O2 was read as HIV Env fusion 23.9[16.7 µM] and GSIS activator 0.0.
C[C@@H]1CN([C@H](C)CO)C(=O)c2cc(NC(=O)Nc3ccc(C(F)(F)F)cc3)ccc2O[C@@H](C)CCCCO[C@H]1CN(C)Cc1ccc2c(c1)OCO2 was read as HIV Env fusion inconclusive and GSIS activator 20.2.
Screening COc1ccc(OC)c(NC(=O)c2cc(-c3cc(Cl)ccc3O)n[nH]2)c1 returned HIV Env fusion 55.2*, CDK5 p35 inh -0.9, GSK3B inh -1.5 and GSK3 alpha inh 1.7.
For COc1ccc(S(=O)(=O)N(C)C[C@H]2OCCCC[C@H](C)Oc3ccc(NC(=O)Nc4ccccc4)cc3C(=O)N([C@@H](C)CO)C[C@H]2C)cc1 the results were HIV Env fusion 1.3[16.7 µM] and GSIS activator 11.5.
`CNc1nc(-c2ccccc2)[n+](-c2ccc(C)cc2)s1` gave CDK5 p35 inh -1.7, GSK3B inh -4.1, STK33 inh -2.4, GSIS activator 176.2* and GSK3 alpha inh -0.4.
CCC[C@H](CN[C@@H](CNC)[C@H](C)CC)NCCc1cc(C(F)(F)F)cc(C(F)(F)F)c1 was read as HIV Env fusion -19.3, CDK5 p35 inh 1.0, GSK3B inh -3.6, STK33 inh 1.1, GSIS activator 24.1 and GSK3 alpha inh 6.5.
Screening CN(C)CCOC1(Cc2ccc(F)cc2)CCC(C(C)(C)C)CC1 (configuration not stated) returned HIV Env fusion 9.1, CDK5 p35 inh 0.2 and GSIS activator 1.8.
For O=C1NC(=NCc2ccccc2)S/C1=C/c1ccc(O)cc1 the results were HIV Env fusion -8.4, CDK5 p35 inh 1.0, GSK3B inh -64.8*, STK33 inh 63.8*, GSIS activator 8.8 and GSK3 alpha inh 47.9.
For CC(C)CNC(=S)Nc1ccc(Oc2ccccc2)cc1 the results were HIV Env fusion -38.1, CDK5 p35 inh -0.6, GSK3B inh -1.5, STK33 inh -1.1, GSIS activator 84.9* and GSK3 alpha inh -3.6.
COc1ccc(OCC(=O)NNc2c3ccccc3nc3ccccc23)cc1 was read as HIV Env fusion 58.9*, CDK5 p35 inh -0.8, GSK3B inh -2.9, STK33 inh -1.0 and GSK3 alpha inh 0.8.
